Assay results reported in ChEMBL document CHEMBL4699542, “Design and synthesis of novel methoxypyridine-derived gamma-secretase modulators” (Bioorg Med Chem, 2020).
pIC50: −log10 of the molar value. In brackets after ≈: the same amount, converted by molar mass.

How the values were obtained:
Cytochrome P450 1A2 = target: T1, Cytochrome P450 1A2 (Homo sapiens, UniProt P05177); assay: Inhibition of recombinant CYP1A2 (unknown origin) by fluorescence-based assay; format: ADME
T1 sequence (P05177 whole entry): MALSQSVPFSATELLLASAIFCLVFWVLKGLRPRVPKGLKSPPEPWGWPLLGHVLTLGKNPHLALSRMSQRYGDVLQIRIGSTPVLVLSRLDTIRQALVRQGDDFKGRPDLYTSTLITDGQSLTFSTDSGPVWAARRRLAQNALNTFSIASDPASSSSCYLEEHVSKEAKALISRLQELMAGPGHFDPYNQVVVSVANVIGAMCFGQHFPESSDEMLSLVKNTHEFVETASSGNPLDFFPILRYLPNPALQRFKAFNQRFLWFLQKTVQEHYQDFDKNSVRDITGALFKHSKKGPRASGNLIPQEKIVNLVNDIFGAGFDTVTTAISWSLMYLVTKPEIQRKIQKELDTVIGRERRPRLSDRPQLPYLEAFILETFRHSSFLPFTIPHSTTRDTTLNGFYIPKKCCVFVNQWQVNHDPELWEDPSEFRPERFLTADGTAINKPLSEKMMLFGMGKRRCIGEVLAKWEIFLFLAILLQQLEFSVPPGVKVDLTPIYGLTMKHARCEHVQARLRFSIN
How it was run: (§1)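 Recombinant CYP isoforms (five tested) screened for inhibition in fluorescence-based assays; IC50 in μM.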

[1] = In vivo modulation of gamma secretase in transgenic J20 mouse overexpressing human APP assessed as reduction in plasma amyloid beta40 level at 50 mg/kg, po administered via gavage for 3 consecutive days and measured after 4 hrs post last dose on day 3 by meso scale discovery relative to control; format: functional; design: scale not given: the % may be the effect or the level left; settings: time 3 day
How it was run: (§2)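 Female J20 mice, 5–6 months old (n=5/dose), dosed orally at 25, 50 or 100 mg/kg or with vehicle (5% NMP/95% PEG300) for 3 consecutive days. Plasma was taken 4 h after the final dose. Aβ38/40/42 measured by Meso Scale multiplex immunoassay, with % reduction relative to vehicle. Mean ± SEM, ANOVA.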

[2] = Ratio of drug level in brain to plasma of transgenic J20 mouse overexpressing human APP at 100 mg/kg, po administered via gavage for 3 consecutive days and measured after 4 hrs post last dose on day 3 by HPLC-MS/MS analysis; format: ADME, organism-based; settings: 72 h, time 3 day
How it was run: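 Female J20 mice, 5–6 months old (n=5/dose), dosed by oral gavage once daily for 3 days in 5% NMP/95% PEG300 vehicle. Sacrificed 4 h after the day-3 dose. Plasma and brain drug levels measured by LC-MS/MS (LLOQ 1 ng/mL plasma, 5 ng/g brain). Ratio = brain level/plasma level.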

[3] = Ratio of drug concentration in CD-1 mouse brain to plasma at 0.4 mg/kg, iv measured after 1 hr; format: ADME, organism-based
[4] = In vivo modulation of gamma secretase in transgenic J20 mouse overexpressing human APP assessed as reduction in plasma amyloid beta42 level at 25 mg/kg, po administered via gavage for 3 consecutive days and measured after 4 hrs post last dose on day 3 by meso scale discovery relative to control; format: functional; design: scale not given: the % may be the effect or the level left; settings: time 3 day; how it was run: as §2
[5] = Tmax in CD-1 mouse at 5 mg/kg, po administered as single dose measured up to 24 hrs; format: ADME, organism-based; settings: in vivo
How it was run: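 Male CD-1 mice, 6–8 weeks old, single oral gavage dose in 5% NMP/95% PEG300. Plasma (K3EDTA, retro-orbital, under isoflurane) taken at 0.25, 0.5, 1, 2, 4, 8 and 24 h, n=3/timepoint, analysed by HPLC/MS/MS. Non-compartmental extravascular analysis (Model 200); Tmax taken directly from the data.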

[6] = Drug level in plasma of transgenic J20 mouse overexpressing human APP at 25 mg/kg, po administered via gavage for 3 consecutive days and measured after 4 hrs post last dose on day 3 by HPLC-MS/MS analysis; format: ADME, organism-based; settings: time 3 day
How it was run: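 Female J20 mice, 5–6 months old, given 25, 50 or 100 mg/kg orally (5% NMP/95% PEG300) daily for 3 days, n=5/dose. Plasma and brain taken 4 h after the final dose and analysed by LC-MS/MS. LLOQ was 1 ng/mL in plasma and 5 ng/g in brain.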

[7] = In vivo modulation of gamma secretase in transgenic J20 mouse overexpressing human APP assessed as reduction in plasma amyloid beta38 level at 25 mg/kg, po administered via gavage for 3 consecutive days and measured after 4 hrs post last dose on day 3 by meso scale discovery relative to control; format: functional; design: scale not given: the % may be the effect or the level left; settings: time 3 day; how it was run: as §2
[8] = Metabolic stability in rat liver microsomes assessed as parent compound remaining at 1 uM incubated for 30 mins; format: ADME, Microsome; settings: 0.5 h
How it was run: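 Test compound at 1 μM incubated 30 min with human, rat or mouse liver microsomes (1 mg/mL); parent remaining expressed as %.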

Gamma-secretase = assay: Modulation of gamma secretase in human SH-SY5Y cells overexpressing wild type APP751 assessed as effect on amyloid beta40 level by meso scale discovery; format: cell-based
[9] = Kinetic aqueous solubility of the compound in pH 7.4 PBS buffer by UV/Visible absorbance analysis; format: physicochemical; settings: read-out: Kinetic_solubility
How it was run: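 Kinetic solubility determined in PBS at pH 7.4 by UV/Vis absorbance, reported in μM.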

[10] = In vivo modulation of gamma secretase in transgenic J20 mouse overexpressing human APP assessed as reduction in plasma amyloid beta42 level at 100 mg/kg, po administered via gavage for 3 consecutive days and measured after 4 hrs post last dose on day 3 by meso scale discovery relative to control; format: functional; design: scale not given: the % may be the effect or the level left; settings: time 3 day
How it was run: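 Female J20 mice, 5–6 months old (n=5/dose), given vehicle (5% NMP/95% PEG300) or test article at 25, 50 or 100 mg/kg by oral gavage daily for 3 days. Sacrificed 4 h after final dose; plasma Aβ38/40/42 quantified by Meso Scale multiplex (SECTOR Imager 6000). Percent reduction versus vehicle; mean ± SEM, ANOVA.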

[11] = Volume of distribution at steady state in CD-1 mouse at 1 mg/kg, iv administered as single dose measured up to 24 hrs; format: ADME, organism-based; settings: in vivo
How it was run: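 Male CD-1 mice, 6–8 weeks old, single tail-vein dose in 3% NMP/45% PEG300/12% ethanol/40% sterile water. Retro-orbital plasma (K3EDTA) taken at 0.083, 0.25, 0.5, 1, 2, 4, 8 and 24 h, n=3/timepoint, analysed by HPLC/MS/MS. Non-compartmental analysis (Model 201, uniform weighting); Tmax read directly from the data.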

[12] = In vivo modulation of gamma secretase in transgenic J20 mouse overexpressing human APP assessed as reduction in plasma amyloid beta38 level at 50 mg/kg, po administered via gavage for 3 consecutive days and measured after 4 hrs post last dose on day 3 by meso scale discovery relative to control; format: functional; design: scale not given: the % may be the effect or the level left; settings: time 3 day; how it was run: as §2
[13] = In vivo modulation of gamma secretase in transgenic J20 mouse overexpressing human APP assessed as reduction in plasma amyloid beta38 level at 100 mg/kg, po administered via gavage for 3 consecutive days and measured after 4 hrs post last dose on day 3 by meso scale discovery relative to control; format: functional; design: scale not given: the % may be the effect or the level left; settings: time 3 day; how it was run: as §2
[14] = In vivo modulation of gamma secretase in transgenic J20 mouse overexpressing human APP assessed as reduction in plasma amyloid beta42 level at 50 mg/kg, po administered via gavage for 3 consecutive days and measured after 4 hrs post last dose on day 3 by meso scale discovery relative to control; format: functional; design: scale not given: the % may be the effect or the level left; settings: time 3 day; how it was run: as §2
Cytochrome P450 2C19 = Cytochrome P450 2C19 (Homo sapiens, UniProt P33261); assay: Inhibition of recombinant CYP2C19 (unknown origin) by fluorescence-based assay; format: ADME; how it was run: as §1
Cytochrome P450 2C19, sequence (P33261 whole entry): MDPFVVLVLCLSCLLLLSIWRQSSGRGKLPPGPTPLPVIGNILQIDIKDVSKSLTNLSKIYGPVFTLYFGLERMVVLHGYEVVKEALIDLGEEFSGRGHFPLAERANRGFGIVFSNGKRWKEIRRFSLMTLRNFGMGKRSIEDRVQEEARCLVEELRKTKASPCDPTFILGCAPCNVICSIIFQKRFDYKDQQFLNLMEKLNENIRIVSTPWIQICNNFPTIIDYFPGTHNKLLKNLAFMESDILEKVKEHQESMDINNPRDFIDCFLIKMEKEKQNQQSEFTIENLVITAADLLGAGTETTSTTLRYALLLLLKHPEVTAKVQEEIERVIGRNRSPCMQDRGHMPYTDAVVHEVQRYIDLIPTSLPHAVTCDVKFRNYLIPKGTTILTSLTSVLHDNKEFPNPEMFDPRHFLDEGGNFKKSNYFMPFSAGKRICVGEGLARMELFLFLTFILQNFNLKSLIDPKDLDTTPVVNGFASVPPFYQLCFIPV

| SMILES | pIC50 (Cytochrome P450 1A2) | Activity [1] | BPR [2] | BPR [3] | Activity [4] | Tmax [5] | concentration at 72 h [6] | Activity [7] | Stabilty [8] | pIC50 (Gamma-secretase) | solubility kinetic [9] | Activity [10] | Vdss [11] | Activity [12] | Activity [13] | Activity [14] | pIC50 (Cytochrome P450 2C19) |
| --- | --- | --- | --- | --- | --- | --- | --- | --- | --- | --- | --- | --- | --- | --- | --- | --- | --- |
| CCn1nc2c(c1Nc1nc(-c3ccc(-n4cnc(C)c4)c(OC)n3)cs1)CCC2 | < 4.00 | 31% | 0.46 | 0.37 | 29% | 15 min | 86 ng/mL | 19% | 67% | 6.68 | 7.8 µM (≈ 3.29 µg/mL) | 76% | 2.234 L/kg | 27% | 50% | 40% | < 4.00 |
| COc1nc(-c2csc(Nc3c4c(nn3CCF)CCCC4)n2)ccc1-n1cnc(C)c1 | < 4.00 | 36% | 0.57 | 0.81 | 18% | 60 min | 72 ng/mL | 18% | 100% | 7.00 | 15 µM (≈ 6.8 µg/mL) | 55% | 2.826 L/kg | 33% | 45% | 48% | 5.34 |
